High-throughput results as filed in PubChem BioAssay.
MT stabilize HCS – stabilizes microtubules in HeLa cells; AID 2205; % tubulin-high responders, % at 10 µM; HeLa tubulin immunostaining HCS, 24 h; share of cells brighter than vehicle mean+2SD; actives 0.83% (n = 200,000);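 active means plate Z-score above 3 for both tubulin-high and condensed-nucleus cell shares, with cell loss under 80%, at 10 µM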;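 further: anti alpha tubulin signal scored within the nucleus-defined area of each cell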
bCat nuc transl – alters nuclear translocation of beta-catenin in HeLa cells. immunofluorescence imaging. nuclear translocation activity, % at 5 µM. actives 0.3% (n = 190,000). AID 1665;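 active means nuclear translocation activity above 50% at 5 µM, with a well cell count of 50 or more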;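 further: per-cell ratio of nuclear to cytoplasmic median beta-catenin stain intensity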
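Assay system: human HeLa cells, native beta-catenin; doses: 5 µM primary, 0.02–20 µM confirmation; incubation: compound treatment 24 h, 37°C, 5% CO2; technique: fluorescence imaging of beta-catenin antibody stain plus DAPI; measure: % activation, nuclear-to-cytoplasmic median beta-catenin signal ratio per cell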
ROMK primary – human ROMK K+ channel modulation, primary screen; P48048; Tet-inducible ROMK, thallium flux fluorescence; actives lie on both sides; B-score at 10 µM; actives 2% (n = 130,000);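 active means signal ratio slope over the read window, or its plate-corrected B-score, at least 3 SD from the plate mean, either direction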;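 further: B-score of the F/F0 ratio slope over 7 to 12 s after thallium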
Target sequence (P48048 whole entry, looked up): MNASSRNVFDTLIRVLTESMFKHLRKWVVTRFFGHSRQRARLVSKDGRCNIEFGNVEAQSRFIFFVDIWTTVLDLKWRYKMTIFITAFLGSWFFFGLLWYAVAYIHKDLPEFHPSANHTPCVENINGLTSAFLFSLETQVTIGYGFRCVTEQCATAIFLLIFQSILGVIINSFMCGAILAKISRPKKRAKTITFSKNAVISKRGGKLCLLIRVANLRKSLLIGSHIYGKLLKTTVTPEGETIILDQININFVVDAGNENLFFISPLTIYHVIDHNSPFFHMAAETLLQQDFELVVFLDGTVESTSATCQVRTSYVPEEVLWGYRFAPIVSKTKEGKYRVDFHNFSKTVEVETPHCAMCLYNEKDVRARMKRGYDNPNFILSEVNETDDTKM
Each line names hits and unclear results; the compound was inactive in the other large screens. Compounds with a hit are over-represented: about 1.9% of the library has one in this group of screens.

COCCCN1C(=O)c2[nH]nc(-c3ccccc3O)c2C1c1ccc(Cl)cc1 (centres undefined)	MT stabilize HCS 44
Cc1ccnc(NC(=S)NC(=O)/C=C/c2ccco2)c1	MT stabilize HCS 21
Cn1c(N)c(C(=O)COC(=O)CSc2cccc3cccc(Cl)c23)c(=O)n(C)c1=O	none
COc1cccc(CNC(=O)c2cc3c(C)nc4ccccc4c3o2)c1	none (no result: ROMK primary)
C=C(C)CCOC(=O)C(CC(=O)O)NCc1ccco1 (centres undefined)	none (no result: MT stabilize HCS, ROMK primary)
O=C(/C=C/c1ccco1)NC(=S)Nc1ccc(N2CCCC2)cc1	MT stabilize HCS 13 (no result: ROMK primary)
COc1ccc(Sc2nc(-c3ccccn3)ncc2OC)cc1	none
Cc1cc2cc(CN(CC3CCCO3)C(=S)Nc3ccccc3)c(=O)[nH]c2cc1C (centres undefined)	MT stabilize HCS 14
Clc1ccc(-n2nnnc2-c2ccno2)cc1	none (no result: MT stabilize HCS, ROMK primary)
COC1=C(Nc2ccc(OC)cc2)C(=O)c2ccccc2C1=O	none
CC(C)n1c(C(=O)OCC(=O)NCc2ccc3c(c2)OCO3)cc2sccc21	MT stabilize HCS 42
Cc1ccc(-c2nc(CSCC(=O)N3CCN(c4ccccn4)CC3)c(C)o2)cc1	none (no result: bCat nuc transl, ROMK primary)
Cc1nn2c(COc3ccc(NC(=O)c4ccccc4Cl)cc3)nnc2c2ccccc12	MT stabilize HCS 18 (no result: ROMK primary)
OCCNc1ncnc2c1c(-c1ccccc1)c(-c1ccccc1)n2Cc1ccco1	none
O=C1NC(c2ccc(Cl)cc2)Nc2ccccc21 (centres undefined)	MT stabilize HCS 22
COc1ccc(CCn2c(N)c(C(=O)NCc3ccco3)c3nc4ccccc4nc32)cc1	MT stabilize HCS 15
Cc1ccc(C(=O)N2CCCC(C(=O)c3ccc(Oc4ccccc4)cc3)C2)cn1 (centres undefined)	none
Cc1occc1C(=O)NNC(=O)C1CCCCC1	none
Cc1ccc(C=Nc2ccccc2C(N)=O)s1	MT stabilize HCS 22 (no result: ROMK primary)
CC(C)NC(=O)COc1ccc2c(c1)C(=O)CC(C)(C)O2	none
Cc1ccc(CN2CCCC(CO)(Cc3ccccc3C)C2)s1 (centres undefined)	none
Cc1ccc(N2C(=O)c3cccc4c(N5CCN(C)CC5)ccc(c34)C2=O)c2cccnc12	none (no result: ROMK primary)
Cc1c[nH]c2cccc(OCC(O)CNC(C)(C)C)c12 (centres undefined)	none (no result: bCat nuc transl, ROMK primary)
O=C(COc1ccccc1)Nc1cccc(-c2nnc(-c3ccccc3)o2)c1	none (no result: MT stabilize HCS, ROMK primary)
Cc1ccc(/C=N/NC(=O)c2csc3c2CCCC3)cc1	MT stabilize HCS 20
COC(=O)c1cnn(-c2ccccc2)c1/C=N/NC(=S)Nc1ccccc1	none (no result: MT stabilize HCS)
O=c1cc(N2CCCCC2)c(-c2ccccc2)nn1Cc1ccccc1	ROMK primary -3.1
CC(=O)NC(C)C(=O)OCc1ccc(Cl)cc1Cl (centres undefined)	none (no result: ROMK primary)
CCn1c(SCC(=O)NNC(=O)c2ccc(OC)cc2)nnc1-c1ccco1	none
O=C(NCc1n[nH]c(=S)n1-c1cccc(Cl)c1)c1ccc(S(=O)(=O)N2CCCC2)cc1	none (no result: ROMK primary)
Cc1cccc(NC(=O)CSc2nnc(NC(=O)c3ccco3)s2)c1	none
CCC(C(=O)O)N1C(=O)C2CCCCC2C1=O (centres undefined)	none (no result: MT stabilize HCS, ROMK primary)
COC(=O)c1c(C)[nH]c(-c2csc(N)n2)c1C	MT stabilize HCS 13
COc1ccc(C(=O)Nc2ccc(SC(F)F)cc2)cc1	none
COc1ccc(N(C)C(=O)c2ccc3nc(-c4ccccc4)c(-c4ccccc4)nc3c2)cc1	MT stabilize HCS 25 (no result: ROMK primary)
Cc1ccc(S(=O)(=O)CC(=O)c2ccc(C)c([N+](=O)[O-])c2)cc1	none (no result: ROMK primary)
COc1ccc(N2C(N)=C(C#N)C(c3cccnc3)C3=C2CC(C)(C)CC3=O)cc1 (centres undefined)	MT stabilize HCS 50
O=S(=O)([O-])CCC[n+]1c(SCCCS(=O)(=O)O)sc2ccc(Cl)cc21	none
Cn1nc(-c2ccc(Cl)cc2)nc2c(=O)n(C)c(=O)nc1-2	MT stabilize HCS 15 (no result: ROMK primary)
O=C(CSc1nc2ccccc2c(=O)n1CC1CCCCC1)N1CCOCC1	none
Cc1cccc2nc(CSc3nnc(N)s3)cn12	none
c1ccc(-c2oc3ncnc(NCCCn4ccnc4)c3c2-c2ccccc2)cc1	none
Cc1nn(-c2ccccc2)c(C)c1NC(=O)c1cccs1	MT stabilize HCS 41 (no result: bCat nuc transl)
COc1ccc(NC2=CC(=O)CC(c3ccccc3)C2)c(OC)c1 (centres undefined)	MT stabilize HCS 32, bCat nuc transl 82
CC1CCN(c2cc(C#N)c(C#N)cc2[N+](=O)[O-])CC1	none
Cc1nonc1NC(=O)c1ccc(Cl)c(S(=O)(=O)N2CCCCC2)c1	none
Cc1occc1C(=O)NC(C)c1ccc2c(c1)OCO2 (centres undefined)	none (no result: ROMK primary)
Cc1sc(NC(=O)CSc2nnc(-c3ccc(F)cc3)o2)c(C#N)c1C	none (no result: ROMK primary)
COC(=O)CSC1=C(C#N)C(=O)NC(c2ccccc2)S1 (centres undefined)	none (no result: bCat nuc transl)
O=[N+]([O-])c1ccc(CSc2nnc(Cc3ccccc3)n2-c2ccc(F)cc2)cc1	none
S=C(NC1CCCCC1)N1CCN(c2ccccn2)CC1	none
CC1=C(C(=O)OC(C)(C)C)C(c2cccs2)NC(=O)N1 (centres undefined)	none
O=[N+]([O-])c1cc(CN2CCC(O)CC2)ccc1Cl	none
O=C1NC(c2ccco2)Nc2ccccc21 (centres undefined)	none (no result: ROMK primary)
O=C(COC(=O)/C=C/c1ccco1)Nc1cccc([N+](=O)[O-])c1	none
COc1ccc(/C=N/NC(=O)c2nc(Cl)c(Cl)c(N)c2Cl)cc1COc1ccc(F)cc1F	none (no result: ROMK primary)
O=C(c1c[nH]c(C(=O)N2CCN(c3ccccc3F)CC2)c1)c1cccc(Cl)c1Cl	MT stabilize HCS 23
O=C1C=C(Nc2ccc(Cl)cc2)CC(c2ccccc2)C1 (centres undefined)	MT stabilize HCS 14, bCat nuc transl 126
COc1ccc(-c2nc(NC(=O)c3n[nH]c(=O)c4ccccc34)sc2C)cc1	none (no result: bCat nuc transl)
CC1(C)Cc2nc3sc4c(SCC(=O)NCc5ccccc5)ncnc4c3cc2CO1	MT stabilize HCS 35 (no result: bCat nuc transl)
O=C(CCCOc1ccc(Cl)cc1Cl)N/N=C/c1ccccc1	none
COc1ccc(CN2CCNC(=O)C2CC(=O)NC2Cc3ccccc3C2)c(OC)c1 (centres undefined)	none
CCCC(=O)NC(=S)c1c(C)n(C)n(-c2ccccc2)c1=O	none
O=C(c1ccccc1NS(=O)(=O)c1cccc2cccnc12)N1CCOCC1	none
Cn1nc(-c2ccccc2)c(N2CCCCC2)cc1=O	none
COc1cc2cc(C)c3nnc(SCC(=O)Nc4cc(C)on4)n3c2cc1OC	none
Cc1ccc2cc(CN(Cc3ccco3)C(=O)NCc3ccccc3)c(=O)[nH]c2c1C	none (no result: ROMK primary)
O=C1CC(c2ccccc2)CC(O)=C1C=NCCCN1CCOCC1 (centres undefined)	bCat nuc transl 53 (no result: ROMK primary)
COc1ccc(/C=C2\CN(Cc3ccccc3)C/C(=C\c3ccc(OC)cc3OC)C2=O)c(OC)c1	none (no result: ROMK primary)
COc1cc(CNCCN2CCOCC2)ccc1OCc1cccc(Cl)c1	none
Cc1ccc([N+](=O)[O-])c(C(=O)N/N=C/c2cccnc2)c1	none (no result: MT stabilize HCS, ROMK primary)
COc1ccc(OC)c(NC(=O)c2cnc(Nc3ccccc3OC)c3ccccc23)c1	MT stabilize HCS 19
COc1ccc2[nH]cc(/C=C/C(=O)c3ccccc3)c2c1	none (no result: MT stabilize HCS, ROMK primary)
CCOC(=O)c1c[nH][nH]c1=O	none (no result: MT stabilize HCS)
